Experimental data taken from PubChem BioAssay.
Results filed as inconclusive are left out.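 How the source made its calls, unless noted: active means viability increase at or above a cutoff of the median across tested compounds plus 3 SD (cut at about 8.5% in these data, passing the limit was not always enough); inconclusive means some gains above the cutoff, reason not given; inactive means the rest.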

Experiments:
[1] = S. cerevisiae growth inhibition in permissive medium (OD615), pilot counter-assay for S. cerevisiae lifespan shortening project, permissive growth control (AID 705;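 active means growth inhibition above 25% in both replicates, a cutoff set 3 SD above the mean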); conditions: OD615, 24 h, at 10 µM, stronger effect = higher value
In short: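 System: S. cerevisiae with engineered DeaD lifespan system. Medium: SC raffinose/galactose permissive medium. Doses: single compound dose of 10 µM, 0.25% DMSO final. Schedule: 24 h exposure, 30 °C. Measured by: OD615 turbidity read. Read-out: growth inhibition.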

[2] = S. cerevisiae growth inhibition in restrictive medium, OD615, pilot screen, restrictive growth control, yeast lifespan reduction project (AID 706;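 active means growth inhibition above a set limit, 3 SD over mean compound inhibition, in both replicates, cut at about 43% in these data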;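 further: modified DeaD lifespan yeast strain shifted to restrictive glucose medium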); conditions: OD615, 48 h, at 10 µM, stronger effect = higher value
In short: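 Assay system – genetically modified Saccharomyces cerevisiae, DeaD replicative lifespan assay strain · Medium – CSMM-D glucose medium · Doses – 10 µM compound, 0.25% DMSO · Times – 4 h pre-incubation, 48 h exposure at 30 °C · Signal – optical density at 615 nm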

[3] = doxorubicin toxicity protection in MRP-1 cells – H69AR cells, CellTiter-Glo, duplicate, MRP-1 activator project, pilot screen (AID 807); conditions: H69AR viability with doxorubicin, CellTiter-Glo luminescence; at 10 µM; stronger effect = higher value;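 further: compound pretreatment 18-22 h then 72 h combined with doxorubicin; 0% = doxorubicin alone and 100% = vehicle without doxorubicin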
[4] = viability of HCT116 without oncogenic beta-catenin – human colon tumor cells, pilot screen (AID 823;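 active means cell viability at or below a set limit in both duplicate runs, the limit being the all-compound median minus 4 SD, cut at about 23% in these data, passing the limit was not always enough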;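 further: 0% = wells killed by 20 µM Hyamine and 100% = untreated DMSO cell wells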); conditions: HCT116 beta-catenin knockout viability, CellTiter-Glo, 60 h; at 10 µM; stronger effect = lower value
[5] = viability of PTEN-null HCT116 cells – cell-based, HCT116 clonal line, CellTiter-Glo, pilot screen (AID 824;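 active means viability at or below 27.92% in each of two runs, the all-compound median minus 4 SD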;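 further: 0% = 20 µM Hyamine control and 100% = vehicle cell control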); conditions: HCT116 PTEN-deleted viability, 60 h, at 10 µM, stronger effect = lower value
[6] = RAM pathway blockade in budding yeast – dse1pr::URA3 reporter, 5-FOA selection, pilot screen (AID 869;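 active means inhibition over a set limit, the all-compound mean plus 3 SD, in both replicate runs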;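 further: 0% = DMSO wells with no growth and 100% = 10 µM 1-NA-PP1 with full growth; RAM network block rescues cells from 5-FOA so hits raise OD615 growth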); conditions: S. cerevisiae dse1pr::URA3 5-FOA growth, OD615, 2 d; at 10 µM; stronger effect = higher value; strain carries analog-sensitive mutant Cbk1 kinase
[7] = RAM signaling pathway blockade in yeast – S. cerevisiae, Pdr1DBD-CYC8 efflux-inhibited sensitized strain, primary screen (AID 1298;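 active means RAM network inhibition above 8.4% in each of two replicates, 3 SD over the compound average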;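 further: 0% = DMSO untreated cells without growth and 100% = 10 µM 1-NA-PP1 full growth; higher means more yeast growth rescued from 5-FOA killing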); conditions: S. cerevisiae cbk1-as DSE1-URA3 strain, 5-FOA growth OD615, 2 d; at 50 µM; stronger effect = higher value

COc1ccc(Cl)cc1Nc1nc(N2CCCC2)nc(N2CCCC2)n1
inactive: growth inhibition [1] 2.74% | growth inhibition [2] 2.22% | viability increase [3] 0.95% | viability [4] 95.5% | viability [5] 93.3% | inhibition [6] 0.095% | RAM network inhibition [7] 6.43%

COC(=O)C1CCN(C(c2cccs2)c2sc3nc(C)nn3c2O)CC1 (stereo unspecified)
inactive: growth inhibition [1] -3.2% | growth inhibition [2] 1.52% | viability increase [3] -1.54% | viability [4] 102% | viability [5] 96.4% | inhibition [6] 1.68% | RAM network inhibition [7] 1.07%

CCOC(=O)c1[nH]c(C)c(C(=O)Nc2ccc(C)c(C)c2)c1C
inactive: growth inhibition [1] -12.6% | growth inhibition [2] -10.7% | viability increase [3] -4.91% | viability [4] 64.1% | viability [5] 45.9% | inhibition [6] 1.46% | RAM network inhibition [7] 1.84%

Cc1ccc(NC(=O)c2cc(-c3cccc(O)c3)on2)cc1C
inactive: growth inhibition [1] -19.1% | growth inhibition [2] -5.78% | viability increase [3] -0.54% | viability [4] 92.1% | viability [5] 87% | inhibition [6] 3.14% | RAM network inhibition [7] 4.28%

COc1ccccc1NC(=O)CSc1nnc(-c2ccccn2)n1Cc1ccco1
inactive: growth inhibition [1] -3.73% | growth inhibition [2] 13.1% | viability increase [3] -3.83% | viability [4] 101% | viability [5] 96.8% | inhibition [6] 1.23% | RAM network inhibition [7] 2.52%

CCOC(=O)CN1CC23C=CC(O2)C(C(=O)Nc2ccc4c(c2)OCO4)C3C1=O (stereo unspecified)
inactive: growth inhibition [1] -0.14% | growth inhibition [2] 3.22% | viability increase [3] -1.01% | viability [4] 107% | viability [5] 103% | inhibition [6] 2.71% | RAM network inhibition [7] 1.23%

CNC(=O)c1c[nH]n2c(=O)c(Cc3ccccc3F)c(C)nc12
inactive: growth inhibition [1] -2.95% | growth inhibition [2] -3.94% | viability increase [3] -0.89% | viability [4] 87.7% | viability [5] 91.6% | inhibition [6] 1.17% | RAM network inhibition [7] 3.18%

O=C(CSc1nc(-c2ccccc2)c(-c2ccccc2)o1)N1CCOCC1
inactive: growth inhibition [1] -8.68% | growth inhibition [2] -15.5% | viability increase [3] -3.26% | viability [4] 90.2% | viability [5] 89.6% | inhibition [6] 2.38% | RAM network inhibition [7] 4.54%

CCSc1sccc1C1C(C#N)=C(N)N(c2cccnc2)C2=C1C(=O)CC(C)(C)C2 (stereo unspecified)
inactive: growth inhibition [1] -14.3% | growth inhibition [2] -6.69% | viability increase [3] -6.56% | viability [4] 92.1% | viability [5] 93.2% | inhibition [6] 0.9% | RAM network inhibition [7] 12.4%

O=C(CSc1nc2c(c(=O)n1-c1ccc(Cl)cc1)SCC2)Nc1ccc2c(c1)OCCO2
inactive: growth inhibition [1] -7.54% | growth inhibition [2] 10.9% | viability increase [3] -2.7% | viability [4] 92% | viability [5] 84.8% | inhibition [6] 2.02% | RAM network inhibition [7] 4.16%

CCCn1c2ccccc2c2cc(C(=O)O)ccc21
inactive: growth inhibition [1] -20.7% | growth inhibition [2] -6% | viability increase [3] -3.03% | viability [4] 106% | viability [5] 93.5% | inhibition [6] 1.95% | RAM network inhibition [7] 2.82%

O=C(Nc1ccccc1O)c1ccccc1O
inactive: growth inhibition [1] -9.29% | growth inhibition [2] 2.25% | viability increase [3] -3.07% | viability [4] 75.1% | viability [5] 63.3% | inhibition [6] -0.42% | RAM network inhibition [7] -1.84%

O=C(Nc1ccc(SC(F)F)cc1)C1=COCCO1
inactive: growth inhibition [1] -0.035% | growth inhibition [2] 10.5% | viability increase [3] 2.59% | viability [4] 93.8% | viability [5] 90.1% | inhibition [6] 1.4% | RAM network inhibition [7] 5.17%

CCOc1ccc(-n2c(SCc3ccc(C(=O)OC)o3)nc3c(c2=O)SCC3)cc1
inactive: growth inhibition [1] -21.2% | growth inhibition [2] -16.2% | viability increase [3] -2.41% | viability [4] 81.3% | viability [5] 72.7% | inhibition [6] 2.39% | RAM network inhibition [7] 6.94%

O=C(NCCCN1CCCCC1)C1(S(=O)(=O)c2ccc(Cl)cc2)CC1
inactive: growth inhibition [1] -12.4% | growth inhibition [2] -14% | viability increase [3] -1.07% | viability [4] 103% | viability [5] 97.2% | inhibition [6] 1.6% | RAM network inhibition [7] 2.82%

CC(C)c1ccccc1NC(=O)CCCC(=O)O
inactive: growth inhibition [1] -2.18% | growth inhibition [2] -0.2% | viability increase [3] -0.29% | viability [4] 96.9% | viability [5] 102% | inhibition [6] 0.36% | RAM network inhibition [7] 2.42%

O=C(Cn1cnc2c(cnn2-c2ccccc2)c1=O)N1CCOCC1
inactive: growth inhibition [1] -4% | growth inhibition [2] -3.03% | viability increase [3] -0.44% | viability [4] 101% | viability [5] 102% | inhibition [6] 0.17% | RAM network inhibition [7] 1.17%

CC1CN(S(=O)(=O)c2ccc(Cl)c(S(=O)(=O)N3CC(C)OC(C)C3)c2)CC(C)O1 (stereo unspecified)
inactive: growth inhibition [1] -13.5% | growth inhibition [2] -17.1% | viability increase [3] -0.41% | viability [4] 89% | viability [5] 87.1% | inhibition [6] 4.11% | RAM network inhibition [7] 1.17%
